The term IC50 denotes the concentration needed to halve the response being measured. A word on the CC50: it is the concentration that lowers cell viability or growth by half. Lower therefore signals greater toxicity to the cells.

One data set has as its system A549. In words: Antiproliferative activity against human A549 cells after 96 hrs by MTT assay. In kind it is functional, cell-based. Particulars: A549, 96 h. The method, boiled down: (§1)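 MTT viability. Seeding was 1000 cells/well for HUVEC, 1500 for MCF-7 and CCC-HPF-1, and 2000 for A549. After 20 h attachment, compound or carrier was added from 2% DMSO/PBS stocks (final DMSO 0.1%), in triplicate per concentration.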

A short description of data set [1]: Selectivity ratio of CC50 for human CCC-HPF1 cells to IC50 for HUVEC. Particulars: CCC-HPF1 cells versus HUVEC, read-out: Ratio CC50/IC50. In kind it is ADME, cell-based.
In a further data set the test system is HUVEC. The experiment in a line: Antiangiogenic activity in HUVEC after 96 hrs by MTT assay. In kind it is functional, cell-based. Particulars: Homo sapiens. The method in brief: as §1
For orientation: Formazan colour is commonly taken as a measure of viable cells.

For another data set, the system named is MCF7. In words: Antiproliferative activity against human MCF7 cells after 96 hrs by MTT assay. Particulars: MCF7, 96 h.
Data set [2] in a line: Antiproliferative activity against human CCC-HPF1 cells after 96 hrs by MTT assay. In kind it is cell-based. The method in brief: as §1

On to `CN(C)c1ccc(/C=C2\Oc3ccc(O)cc3C2=O)cc1`, for which the IC50 in the data set on A549 amounted to 18.7 µM; in the data set with HUVEC, 1.35 µM; in the data set on MCF7, 10.1 µM. Further, the selectivity ratio in data set [1] was 20. Further, in data set [2], the CC50 at 96 h came out at 25.1 µM.
Take `CO[C@@H]1[C@H](OC(=O)/C=C/C=C/C=C/C=C/C(=O)O)CC[C@]2(CO2)[C@H]1[C@@]1(C)O[C@@H]1CC=C(C)C` [FUMAGILLIN]: the IC50 in the data set with A549 was ≥ 50 µM; in the data set on HUVEC it was 0.0089 µM; in the data set with MCF7, ≥ 50 µM.

The values above are taken from ChEMBL document CHEMBL1629712, “Design, synthesis and discovery of 5-hydroxyaurone derivatives as growth inhibitors against HUVEC and some cancer cell lines” (Eur J Med Chem, 2010).
